Results: ChEMBL document CHEMBL1811868, “Structure-activity relationship of 2-hydroxy-2-aryl-2,3-dihydro-imidazo[1,2-a]pyrimidinium salts and 2N-substituted 4(5)-aryl-2-amino-1H-imidazoles as inhibitors of biofilm formation by Salmonella Typhimurium and Pseudomonas aeruginosa” (Bioorg Med Chem, 2011)
Activity calls are given as the source filed them.

Legend:
Salmonella typhimurium [1] = assay: Antimicrobial activity against Salmonella Typhimurium ATCC 14028 assessed as inhibition of planktonic cell growth at 80 uM after 24 hrs by […]; type: functional, organism-based; conditions: Salmonella enterica subsp. enterica serovar Typhimurium
In short: (§1)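 Planktonic growth was followed by Bioscreen growth curves, not by crystal violet. Overnight cultures were diluted 1:200 in TSB 1/20 and received compound serially diluted in DMSO or EtOH, in triplicate, with solvent controls. Plates were shaken at 25 °C for at least 24 h, reading A600 every 15 min.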

Pseudomonas aeruginosa [2] = assay: Antimicrobial activity against Pseudomonas aeruginosa PA14 assessed as inhibition of planktonic cell growth at IC50 after 24 hrs by […]; type: functional, organism-based; in short: as §1
Salmonella typhimurium [3] = assay: Antimicrobial activity against Salmonella Typhimurium ATCC 14028 assessed as inhibition of biofilm formation after 24 hrs by spectrophotometry; type: functional, organism-based, Salmonella enterica subsp. enterica serovar Typhimurium; conditions: Salmonella enterica, ATCC 14028, 24 h
In short: (§2)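 Static peg-lid biofilm prevention assay. Twofold serial dilutions in TSB diluted 1/20, 2–3 repeats per compound. Overnight S. Typhimurium ATCC14028 (LB-grown) or P. aeruginosa PA14 (TSB-grown) cultures were diluted 1:100, giving ~10^6 cells/well, then incubated 24 h at 25 °C without shaking. Pegs were PBS-washed, stained 30 min with 0.1% crystal violet, extracted with 30% acetic acid and read at OD570. IC50 was fitted from the concentration gradient.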

Pseudomonas aeruginosa [4] = assay: Antimicrobial activity against Pseudomonas aeruginosa PA14 assessed as inhibition of biofilm formation after 24 hrs by spectrophotometry; type: functional, organism-based; conditions: PA14, 24 h; in short: as §2
Salmonella typhimurium [5] = assay: Antimicrobial activity against Salmonella Typhimurium ATCC 14028 assessed as inhibition of planktonic cell growth at IC50 after 24 hrs by […]; type: functional, organism-based; conditions: Salmonella enterica subsp. enterica serovar Typhimurium; in short: as §1
Pseudomonas aeruginosa [6] = assay: Antimicrobial activity against Pseudomonas aeruginosa PA14 assessed as inhibition of planktonic cell growth at 80 uM after 24 hrs by […]; type: functional, organism-based; in short: as §1
Salmonella typhimurium [7] = assay: Antimicrobial activity against Salmonella Typhimurium ATCC 14028 assessed as inhibition of planktonic cell growth at 40 uM after 24 hrs by […]; type: functional, organism-based; conditions: Salmonella enterica subsp. enterica serovar Typhimurium; in short: as §1
Pseudomonas aeruginosa [8] = assay: Antimicrobial activity against Pseudomonas aeruginosa PA14 assessed as inhibition of planktonic cell growth at 5 uM after 24 hrs by […]; type: functional, organism-based; in short: as §1
Salmonella typhimurium [9] = assay: Antimicrobial activity against Salmonella Typhimurium ATCC 14028 assessed as inhibition of planktonic cell growth at 20 uM after 24 hrs by […]; type: functional, organism-based; conditions: Salmonella enterica subsp. enterica serovar Typhimurium; in short: as §1
Pseudomonas aeruginosa [10] = assay: Antimicrobial activity against Pseudomonas aeruginosa PA14 assessed as inhibition of planktonic cell growth at 40 uM after 24 hrs by […]; type: functional, organism-based; in short: as §1

| SMILES | growth inhibition (GI) (Salmonella typhimurium [1]) | growth inhibition (GI) (Pseudomonas aeruginosa [2]) | IC50 (Salmonella typhimurium [3]) | IC50 (Pseudomonas aeruginosa [4]) | growth inhibition (GI) (Salmonella typhimurium [5]) | growth inhibition (GI) (Pseudomonas aeruginosa [6]) | growth inhibition (GI) (Salmonella typhimurium [7]) | growth inhibition (GI) (Pseudomonas aeruginosa [8]) | growth inhibition (GI) (Salmonella typhimurium [9]) | growth inhibition (GI) (Pseudomonas aeruginosa [10]) |
| --- | --- | --- | --- | --- | --- | --- | --- | --- | --- | --- |
| O[C@@]1(c2ccc(Cl)cc2)C[n+]2cccnc2N1C1CCCCC1 | Active | inactive | 33 µM | 16.4 µM | Active | Active |  |  |  |  |
| CC(C)CNc1ncc(-c2ccc(Br)cc2)[nH]1 |  | inactive | 2.9 µM | 1.2 µM | inactive |  | Active | inactive | inactive |  |
| Clc1ccc(-c2cnc(NC3CCCC3)[nH]2)cc1Cl |  | inactive | 5.7 µM | 7.9 µM | inactive |  |  |  | inactive | inactive |
| O=[N+]([O-])c1ccc(-c2cnc(NC3CCCC3)[nH]2)cc1 |  | inactive | 11.8 µM | 20.2 µM | inactive |  |  |  | inactive |  |
| CCCCNc1ncc(-c2ccc(F)cc2)[nH]1 | inactive | inactive | 15.5 µM | 10.8 µM | inactive |  |  |  |  | inactive |
| CC(C)CNc1ncc(-c2ccccc2)[nH]1 |  | inactive | 4.9 µM | 1.2 µM | inactive |  | inactive | inactive |  |  |
| CCCNc1ncc(-c2ccc(Cl)c(Cl)c2)[nH]1 |  |  | 10.9 µM | 27.7 µM | inactive |  |  |  | inactive |  |
| O[C@@]1(c2ccccc2)C[n+]2cccnc2N1C1CCCCC1 |  | inactive | 139 µM | 22.4 µM | Active | Active |  |  |  |  |
| c1ccc(-c2cnc(NC3CCCC3)[nH]2)cc1 | inactive | inactive | 52.9 µM | 33.8 µM | inactive |  |  |  |  | inactive |
| CCCCNc1ncc(-c2ccc(OC)cc2)[nH]1 | inactive | inactive | 52.6 µM | 46.3 µM | inactive | inactive |  |  |  |  |
| O[C@@]1(c2ccccc2)C[n+]2cccnc2N1C1CCCCCCC1 | Active | Active | 58.4 µM | 48.6 µM | Active | Active |  |  |  |  |
| CCCCCNc1ncc(-c2ccc(Cl)c(Cl)c2)[nH]1 |  | inactive | 2.2 µM | 0.7 µM |  |  |  | inactive |  |  |
| Nc1ncc(-c2ccc(Cl)cc2)[nH]1 |  | inactive |  |  | inactive |  | inactive | inactive |  |  |
| CCCCCCCCNc1ncc(-c2ccc([N+](=O)[O-])cc2)[nH]1 | inactive |  | 10.9 µM | 25 µM | inactive |  |  |  |  |  |
| CCCCCCCCNc1ncc(-c2cccc(Br)c2)[nH]1 | inactive |  | 44.6 µM | > 800 µM | inactive |  |  |  |  |  |
| COc1ccc(-c2cnc(NC3CCCCC3)[nH]2)cc1 |  | inactive | 378 µM | 54.8 µM |  | inactive |  |  |  |  |
| O[C@@]1(c2ccc(Cl)cc2)C[n+]2cccnc2N1C1CCCCCC1 |  | Active | 27.9 µM | 76.2 µM | Active | Active |  |  |  |  |
| O[C@@]1(c2ccc(Cl)cc2)C[n+]2cccnc2N1C1CCCC1 | Active | Active | 41.8 µM | 41.9 µM | Active | Active |  |  |  |  |
